“And” between values parts separate entries of the source, which are not always exact repeats. Equal values may be shown once.
Assays:
Assay type in all cases: toxicity, cell-based
[1] = system: U2OS; assay: Multiplex assay against U2OS; settings: human, number of replicates 2
Procedure, shortened: (§1)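 With compound added, live cells were imaged on a CQ1 microscope at 37°C and 5% CO2; staining with Hoechst33342, BioTracker Green Microtubule Cytoskeleton Dye, MitoTracker Red and Annexin V Alexa Fluor 680 had been done at seeding. The CellPathfinder machine-learning gating scheme split cells into Hoechst high-intensity objects or normal cells, normal cells into healthy, pyknosed or fragmented nuclei, and pyknosed cells into mitotic or apoptotic. The tubulin, mitochondrial-mass and membrane-permeability phenotypes are per cents of healthy-nucleus cells.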

[2] = system: HEK-293T; assay: Multiplex assay against HEK293T; settings: human, number of replicates 2; procedure, shortened: as §1
[3] = system: Fibroblast; assay: Multiplex assay against human fibroblast; settings: number of replicates 2; procedure, shortened: as §1
[4] = 12 h, 1 µM, compound concentration 1 uM
[5] = 12 h, 10 µM, compound concentration 10 uM
[6] = 24 h, 1 µM, compound concentration 1 uM
[7] = 24 h, 10 µM, compound concentration 10 uM
[8] = 48 h, 1 µM, compound concentration 1 uM
[9] = 48 h, 10 µM, compound concentration 10 uM

O=S(=O)(c1ccccc1)N(CC(F)(F)F)c1ccc(C(O)(C(F)(F)F)C(F)(F)F)cc1 [T091317]
Population Apoptotic (%) [1, 4]: 75% and 39% | Population Healthy Nuclei (%) [1, 4]: 62% and 82% | Population Hoechst High Intensity Objects (%) [1, 4]: 2% and 0% | Population Mitochondria Different-Phenotype (%) [1, 4]: 0% and 1% | Population Mitotic Cells (%) [1, 4]: 25% and 60% | Population Normal (%) [1, 4]: 97% and 100% | Population Pyknosed Nuclei (%) [1, 4]: 10% and 12% | Population Tubulin-Different-Phenotype (%) [1, 4]: 52% and 81% | Population Apoptotic (%) [1, 5]: 66% and 45% | Population Healthy Nuclei (%) [1, 5]: 56% and 80% | Population Hoechst High Intensity Objects (%) [1, 5]: 0% | Population Membrane Permeable-Phenotype (%) [1, 5]: 4% and 5% | Population Mitochondria Different-Phenotype (%) [1, 5]: 0% and 2% | Population Mitotic Cells (%) [1, 5]: 33% and 54% | Population Normal (%) [1, 5]: 100% | Population Pyknosed Nuclei (%) [1, 5]: 7% and 13% | Population Tubulin-Different-Phenotype (%) [1, 5]: 40% and 41% | Population Apoptotic (%) [1, 6]: 100% and 56% | Population Healthy Nuclei (%) [1, 6]: 58% and 88% | Population Hoechst High Intensity Objects (%) [1, 6]: 3% and 0% | Population Mitochondria Different-Phenotype (%) [1, 6]: 8% and 0% | Population Normal (%) [1, 6]: 96% and 100% | Population Pyknosed Nuclei (%) [1, 6]: 4% and 7% | Population Tubulin-Different-Phenotype (%) [1, 6]: 59% and 82% | Population Apoptotic (%) [1, 7]: 57% and 52% | Population Healthy Nuclei (%) [1, 7]: 65% and 78% | Population Hoechst High Intensity Objects (%) [1, 7]: 0% | Population Membrane Permeable-Phenotype (%) [1, 7]: 3% and 4% | Population Mitochondria Different-Phenotype (%) [1, 7]: 0% and 5% | Population Mitotic Cells (%) [1, 7]: 42% and 47% | Population Normal (%) [1, 7]: 100% | Population Pyknosed Nuclei (%) [1, 7]: 14% and 16% | Population Tubulin-Different-Phenotype (%) [1, 7]: 40% and 47% | Population Apoptotic (%) [1, 8]: 33% and 36% | Population Healthy Nuclei (%) [1, 8]: 65% and 90% | Population Hoechst High Intensity Objects (%) [1, 8]: 3% and 0% | Population Membrane Permeable-Phenotype (%) [1, 8]: 10% and 1% | Population Mitochondria Different-Phenotype (%) [1, 8]: 10% and 0% | Population Mitotic Cells (%) [1, 8]: 66% and 63% | Population Normal (%) [1, 8]: 96% and 100% | Population Pyknosed Nuclei (%) [1, 8]: 9% and 6% | Population Tubulin-Different-Phenotype (%) [1, 8]: 72% and 84% | Population Apoptotic (%) [1, 9]: 79% and 66% | Population Fragmented Nuclei (%) [1, 9]: 5% and 15% | Population Healthy Nuclei (%) [1, 9]: 81% and 70% | Population Hoechst High Intensity Objects (%) [1, 9]: 0% | Population Membrane Permeable-Phenotype (%) [1, 9]: 4% and 2% | Population Mitochondria Different-Phenotype (%) [1, 9]: 3% and 2% | Population Mitotic Cells (%) [1, 9]: 20% and 33% | Population Normal (%) [1, 9]: 100% | Population Pyknosed Nuclei (%) [1, 9]: 13% | Population Tubulin-Different-Phenotype (%) [1, 9]: 58% and 34% | Population Apoptotic (%) [2, 4]: 40% and 48% | Population Fragmented Nuclei (%) [2, 4]: 4% and 3% | Population Healthy Nuclei (%) [2, 4]: 83% and 82% | Population Hoechst High Intensity Objects (%) [2, 4]: 7% and 5% | Population Membrane Permeable-Phenotype (%) [2, 4]: 3% and 4% | Population Mitochondria Different-Phenotype (%) [2, 4]: 15% and 22% | Population Mitotic Cells (%) [2, 4]: 59% and 51% | Population Normal (%) [2, 4]: 92% and 94% | Population Pyknosed Nuclei (%) [2, 4]: 11% and 14% | Population Tubulin-Different-Phenotype (%) [2, 4]: 56% | Total Cell Count [2, 4]: 740 and 522 | Population Apoptotic (%) [2, 5]: 57% and 54% | Population Fragmented Nuclei (%) [2, 5]: 3% and 5% | Population Healthy Nuclei (%) [2, 5]: 83% and 81% | Population Hoechst High Intensity Objects (%) [2, 5]: 10% and 15% | Population Membrane Permeable-Phenotype (%) [2, 5]: 4% and 3% | Population Mitochondria Different-Phenotype (%) [2, 5]: 49% and 42% | Population Mitotic Cells (%) [2, 5]: 42% and 45% | Population Normal (%) [2, 5]: 89% and 84% | Population Pyknosed Nuclei (%) [2, 5]: 12% | Population Tubulin-Different-Phenotype (%) [2, 5]: 86% and 81% | Total Cell Count [2, 5]: 426 and 429 | Population Apoptotic (%) [2, 6]: 39% and 56% | Population Fragmented Nuclei (%) [2, 6]: 8% and 4% | Population Healthy Nuclei (%) [2, 6]: 83% and 85% | Population Hoechst High Intensity Objects (%) [2, 6]: 8% and 7% | Population Membrane Permeable-Phenotype (%) [2, 6]: 4% | Population Mitochondria Different-Phenotype (%) [2, 6]: 5% and 8% | Population Mitotic Cells (%) [2, 6]: 60% and 43% | Population Normal (%) [2, 6]: 91% and 92% | Population Pyknosed Nuclei (%) [2, 6]: 8% and 10% | Population Tubulin-Different-Phenotype (%) [2, 6]: 36% and 38% | Total Cell Count [2, 6]: 1214 and 697 | Population Apoptotic (%) [2, 7]: 44% and 68% | Population Fragmented Nuclei (%) [2, 7]: 2% and 7% | Population Healthy Nuclei (%) [2, 7]: 84% and 79% | Population Hoechst High Intensity Objects (%) [2, 7]: 9% and 18% | Population Membrane Permeable-Phenotype (%) [2, 7]: 4% and 3% | Population Mitochondria Different-Phenotype (%) [2, 7]: 53% and 59% | Population Mitotic Cells (%) [2, 7]: 55% and 31% | Population Normal (%) [2, 7]: 90% and 81% | Population Pyknosed Nuclei (%) [2, 7]: 12% and 13% | Population Tubulin-Different-Phenotype (%) [2, 7]: 87% and 86% | Total Cell Count [2, 7]: 385 and 376 | Population Fragmented Nuclei (%) [2, 8]: 15% and 8% | Population Healthy Nuclei (%) [2, 8]: 80% and 87% | Population Hoechst High Intensity Objects (%) [2, 8]: 10% and 9% | Population Membrane Permeable-Phenotype (%) [2, 8]: 6% and 3% | Population Mitochondria Different-Phenotype (%) [2, 8]: 0% and 2% | Population Mitotic Cells (%) [2, 8]: 90% and 68% | Population Normal (%) [2, 8]: 89% and 90% | Population Pyknosed Nuclei (%) [2, 8]: 3% | Population Tubulin-Different-Phenotype (%) [2, 8]: 19% and 22% | Total Cell Count [2, 8]: 2956 and 1428 | Population Apoptotic (%) [2, 9]: 67% and 74% | Population Fragmented Nuclei (%) [2, 9]: 7% and 14% | Population Healthy Nuclei (%) [2, 9]: 78% and 66% | Population Hoechst High Intensity Objects (%) [2, 9]: 14% and 24% | Population Membrane Permeable-Phenotype (%) [2, 9]: 4% | Population Mitochondria Different-Phenotype (%) [2, 9]: 66% and 58% | Population Mitotic Cells (%) [2, 9]: 32% and 25% | Population Normal (%) [2, 9]: 85% and 75% | Population Pyknosed Nuclei (%) [2, 9]: 14% and 19% | Population Tubulin-Different-Phenotype (%) [2, 9]: 94% and 82% | Total Cell Count [2, 9]: 296 and 264 | Population Apoptotic (%) [3, 4]: 45% and 27% | Population Fragmented Nuclei (%) [3, 4]: 13% and 11% | Population Healthy Nuclei (%) [3, 4]: 60% and 68% | Population Hoechst High Intensity Objects (%) [3, 4]: 0% | Population Membrane Permeable-Phenotype (%) [3, 4]: 8% and 10% | Population Mitochondria Different-Phenotype (%) [3, 4]: 1% | Population Mitotic Cells (%) [3, 4]: 54% and 72% | Population Normal (%) [3, 4]: 100% | Population Pyknosed Nuclei (%) [3, 4]: 25% and 20% | Population Tubulin-Different-Phenotype (%) [3, 4]: 28% and 21% | Total Cell Count [3, 4]: 135 and 214 | Population Apoptotic (%) [3, 5]: 33% and 30% | Population Fragmented Nuclei (%) [3, 5]: 14% and 12% | Population Healthy Nuclei (%) [3, 5]: 58% and 67% | Population Hoechst High Intensity Objects (%) [3, 5]: 0% | Population Membrane Permeable-Phenotype (%) [3, 5]: 6% and 8% | Population Mitochondria Different-Phenotype (%) [3, 5]: 1% and 4% | Population Mitotic Cells (%) [3, 5]: 66% and 69% | Population Normal (%) [3, 5]: 99% and 100% | Population Pyknosed Nuclei (%) [3, 5]: 28% and 19% | Population Tubulin-Different-Phenotype (%) [3, 5]: 40% and 34% | Total Cell Count [3, 5]: 151 and 132 | Population Apoptotic (%) [3, 6]: 50% and 52% | Population Fragmented Nuclei (%) [3, 6]: 15% and 10% | Population Healthy Nuclei (%) [3, 6]: 54% and 57% | Population Hoechst High Intensity Objects (%) [3, 6]: 0% | Population Membrane Permeable-Phenotype (%) [3, 6]: 7% and 15% | Population Mitochondria Different-Phenotype (%) [3, 6]: 5% and 0% | Population Mitotic Cells (%) [3, 6]: 50% and 47% | Population Normal (%) [3, 6]: 100% | Population Pyknosed Nuclei (%) [3, 6]: 29% and 31% | Population Tubulin-Different-Phenotype (%) [3, 6]: 28% and 24% | Total Cell Count [3, 6]: 128 and 204 | Population Apoptotic (%) [3, 7]: 63% and 37% | Population Fragmented Nuclei (%) [3, 7]: 16% and 18% | Population Healthy Nuclei (%) [3, 7]: 47% and 57% | Population Hoechst High Intensity Objects (%) [3, 7]: 0% | Population Membrane Permeable-Phenotype (%) [3, 7]: 8% and 17% | Population Mitochondria Different-Phenotype (%) [3, 7]: 7% and 4% | Population Mitotic Cells (%) [3, 7]: 36% and 62% | Population Normal (%) [3, 7]: 100% and 99% | Population Pyknosed Nuclei (%) [3, 7]: 35% and 24% | Population Tubulin-Different-Phenotype (%) [3, 7]: 65% and 56% | Total Cell Count [3, 7]: 145 and 143 | Population Apoptotic (%) [3, 8]: 75% and 69% | Population Fragmented Nuclei (%) [3, 8]: 10% and 13% | Population Healthy Nuclei (%) [3, 8]: 60% and 54% | Population Hoechst High Intensity Objects (%) [3, 8]: 0% | Population Membrane Permeable-Phenotype (%) [3, 8]: 15% and 14% | Population Mitochondria Different-Phenotype (%) [3, 8]: 0% and 2% | Population Mitotic Cells (%) [3, 8]: 24% and 30% | Population Normal (%) [3, 8]: 100% and 99% | Population Pyknosed Nuclei (%) [3, 8]: 28% and 31% | Population Tubulin-Different-Phenotype (%) [3, 8]: 32% and 24% | Total Cell Count [3, 8]: 128 and 175 | Population Apoptotic (%) [3, 9]: 71% and 78% | Population Fragmented Nuclei (%) [3, 9]: 25% and 16% | Population Healthy Nuclei (%) [3, 9]: 46% and 54% | Population Hoechst High Intensity Objects (%) [3, 9]: 1% and 0% | Population Membrane Permeable-Phenotype (%) [3, 9]: 16% and 26% | Population Mitochondria Different-Phenotype (%) [3, 9]: 4% | Population Mitotic Cells (%) [3, 9]: 28% and 21% | Population Normal (%) [3, 9]: 98% and 99% | Population Pyknosed Nuclei (%) [3, 9]: 27% and 28% | Population Tubulin-Different-Phenotype (%) [3, 9]: 69% and 80% | Total Cell Count [3, 9]: 143 and 134

— ChEMBL document CHEMBL5303300, “EUbOPEN Chemogenomics Library - Multiplex” (2023)
